ChEMBL document CHEMBL1177727, “Diarylaniline derivatives as a distinct class of HIV-1 non-nucleoside reverse transcriptase inhibitors” (J Med Chem, 2010)
pEC50: −log10 of the molar value. Active and inactive are the calls of the source. The calls are words filed in the database; no cut-off is given here.

Legend:
H9 = test: Cytotoxicity against human H9 cells after 6 days by XTT assay; assay type: cell-based; settings: h9, 144 h
In short: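 Mock-infected H9 human T cells (3 × 10⁵ cells/mL in RPMI 1640 with 10% fetal calf serum and L-glutamine, 37 °C, 5% CO₂) exposed to samples diluted from 10 mg/mL DMSO master stocks (screening at 100, 20, 4, 0.8 µg/mL). Media replaced on days 1 and 4, assay ended day 6. Viability by XTT, 50% cytotoxic concentration taken. Mean of three independent assays.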

[1] = system: Human immunodeficiency virus 1; test: Antiviral activity against HIV1 3B infected in human H9 cells assessed as inhibition of viral replication after 6 days by p24 antigen based assay; assay type: functional, organism-based; settings: for pEC50: read-out: EC50
In short: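 H9 cells (3 × 10⁵ cells/mL) infected with HIV-1 IIIB, 125 TCID₅₀ per well, with drug diluted from 10 mg/mL DMSO master stocks; screening at 100, 20, 4, 0.8 µg/mL, with further dilutions for actives. Media replaced on days 1 and 4; supernatant p24 antigen capture on day 6. Run alongside AZT control; averages of three independent assays.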

[2] = Selectivity index, ratio of CC50 for human H9 cells to EC50 for HIV1 3B; assay type: toxicity, cell-based
In short: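 SI = CC50/EC50 in H9 cells. Toxicity by XTT on mock-infected H9 cultures set up identically to the HIV-1 IIIB infection wells (same drug concentrations, media changes days 1 and 4, 6-day culture).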

[3] = system: Human immunodeficiency virus 1; test: Antiviral activity against HIV1 with reverse transcriptase 6005MR mutant infected in human MT2 cells assessed as inhibition of p24 antigen production after 4 days by ELISA; assay type: functional, organism-based; settings: Human immunodeficiency virus 1, MT2, 96 h
In short: (§1)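 Drug-resistant HIV-1 strains (Panacos) at MOI 0.001 TCID₅₀/cell, mixed with compound dilutions in RPMI 1640/10% FBS and cells at 6×10⁵ cells/mL, 37 °C. Compound-containing fresh medium added on day 2; supernatant p24 ELISA on day 4. Averages of three independent assays.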

[4] = system: Human immunodeficiency virus 1; test: Antiviral activity against HIV1 with reverse transcriptase A17 (K103N, Y181C) mutant infected in human MT2 cells assessed as inhibition of p24 antigen production after 4 days by ELISA; assay type: functional, organism-based; settings: Human immunodeficiency virus 1, MT2, 96 h; in short: as §1
[5] = system: Human immunodeficiency virus 1; test: Resistant fold, ratio of EC50 for HIV1 with reverse transcriptase A17 (K103N, Y181C) mutant to EC50 for wild type HIV1 3B; assay type: functional
[6] = system: Human immunodeficiency virus 1; test: Antiviral activity against HIV1 with reverse transcriptase Y181C mutant infected in human MT2 cells assessed as inhibition of p24 antigen production after 4 days by ELISA; assay type: functional, organism-based; settings: Human immunodeficiency virus 1, MT2, 96 h; in short: as §1
[7] = system: Human immunodeficiency virus 1; test: Antiviral activity against wild type HIV1 3B infected in human MT2 cells assessed as inhibition of p24 antigen production after 4 days by ELISA; assay type: functional, organism-based; settings: Human immunodeficiency virus 1, 3B, MT2, 96 h
In short: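 1 × 10⁴ MT-2 cells infected with HIV-1 IIIB (100 TCID₅₀) in RPMI 1640/10% FBS with graded compound overnight, then compound-free medium. Day-4 supernatants lysed in Triton X-100 and p24 measured by sandwich ELISA (HIVIG capture, anti-p24 mAb, TMB, A450) against a recombinant p24 standard curve. Triplicates; EC50 from percent inhibition via median-effect analysis.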

[8] = system: Human immunodeficiency virus 1; test: Antiviral activity against HIV1 with reverse transcriptase 8605MR mutant infected in human MT2 cells assessed as inhibition of p24 antigen production after 4 days by ELISA; assay type: functional, organism-based; settings: Human immunodeficiency virus 1, MT2, 96 h; in short: as §1
[9] = target: Human immunodeficiency virus type 1 reverse transcriptase (Human immunodeficiency virus 1) (UniProt Q72547); test: Inhibition of HIV1 DH012 reverse transcriptase
In short: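 Reverse transcriptase activity of primary isolate HIV-1 DH012 measured with a colorimetric HIV-1 RT kit following the manufacturer's protocol, in the presence of various compound concentrations. The kit reads RNA-dependent DNA polymerase activity.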

[10] = Human immunodeficiency virus 1, 3B, H9, 144 h

SMILES	CC50 (H9)	pEC50 [1, 10]	Ratio CC50/EC50 [2]	other results
Cc1cc(C#N)cc(C)c1Oc1ccc(N)c(Nc2ccc(C#N)cc2)c1	49.8 µM	7.15	711	–
Cc1cc(Br)cc(C)c1Oc1cc(Nc2ccc(C#N)cc2)c(N)cc1[N+](=O)[O-]	–	7.80	2842	CC50 (H9; 144 h): 45.5 µM; pEC50 [3]: 8.15; pEC50 [4]: 6.60; Ratio EC50 [5]: 20.3; pEC50 [6]: 5.89; pEC50 [7]: 8.10; pEC50 [8]: 7.70
Cc1cc(Br)cc(C)c1Oc1cc(Nc2ccc([N+](=O)[O-])cc2)c([N+](=O)[O-])cc1[N+](=O)[O-]	> 49.7 µM	< 4.30	> 1	–
Cc1cccc(C)c1Oc1ccc([N+](=O)[O-])c(Nc2ccc(C#N)cc2)c1	69.6 µM	5.50	22	–
Cc1cc(C)c(Oc2cc(Nc3ccc(C#N)cc3)c([N+](=O)[O-])cc2[N+](=O)[O-])c(C)c1	> 59.8 µM	6.55	> 214	–
COc1ccc(Nc2cc(Oc3c(C)cc(C)cc3C)c([N+](=O)[O-])cc2[N+](=O)[O-])cc1	> 59.1 µM	5.52	> 20	–
Cc1cc(Br)cc(C)c1Oc1cc(Nc2ccc(C#N)cc2)c([N+](=O)[O-])cc1[N+](=O)[O-]	> 51.8 µM	6.76	> 301	–
Cc1cc(C#N)cc(C)c1Oc1cc(Nc2ccc(C#N)cc2)c([N+](=O)[O-])cc1[N+](=O)[O-]	> 58.3 µM	5.38	> 14	–
COc1ccc(Nc2cc(Oc3c(C)cccc3C)c([N+](=O)[O-])cc2[N+](=O)[O-])cc1	> 61.1 µM	5.42	> 16	–
COc1ccc(Nc2cc(Oc3c(C)cc(Br)cc3C)c([N+](=O)[O-])cc2[N+](=O)[O-])cc1	51.2 µM	5.44	14	–
Cc1cc(C#N)cc(C)c1Oc1nc(Nc2ccc(C#N)cc2)nc(N)c1Br [ETRAVIRINE]	–	–	–	pEC50 [4]: 6.24; Ratio EC50 [5]: 9.9; pEC50 [7]: 7.24
Cc1cc(C)c(Oc2cc(Nc3ccc(C#N)cc3)c(N)cc2[N+](=O)[O-])c(C)c1	32.2 µM	7.21	520	–
Cc1cc(C)c(Oc2cc(Nc3ccc(C#N)cc3)c(N)cc2N)c(C)c1	50 µM	7.15	714	–
Cc1cc(Br)cc(C)c1Oc1cc(Nc2ccc(Cl)cc2)c([N+](=O)[O-])cc1[N+](=O)[O-]	–	–	–	EC50 ([1]; h9): Not Active
Cc1ccnc2c1NC(=O)c1cccnc1N2C1CC1 [NEVIRAPINE]	–	–	–	pEC50 [3]: < 5.43; pEC50 [4]: < 5.43; pEC50 [6]: < 5.43; pEC50 [7]: 7.28; pEC50 [8]: < 5.43
Cc1cc(Br)cc(C)c1Oc1ccc([N+](=O)[O-])c(Nc2ccc(C#N)cc2)c1	> 57.1 µM	6.50	> 180	–
Cc1cc(C#N)cc(C)c1Oc1cc(Nc2ccc(C#N)cc2)c(N)cc1[N+](=O)[O-]	62.7 µM	8.52	20887	pEC50 [3]: 8.30; Activity [9]: Active; pEC50 [4]: 6.64; Ratio EC50 [5]: 18.9; pEC50 [6]: 6.30; pEC50 [7]: 8.30; pEC50 [8]: 8.30
Cc1cn([C@H]2C[C@H](N=[N+]=[N-])[C@@H](CO)O2)c(=O)[nH]c1=O [ZIDOVUDINE]	1870 µM	7.28	36019	–
Cc1cc(C)c(Oc2ccc([N+](=O)[O-])c(Nc3ccc(C#N)cc3)c2)c(C)c1	> 67 µM	7.17	> 1000	–
Cc1cc(C=O)cc(C)c1Oc1cc(Nc2ccc(C#N)cc2)c([N+](=O)[O-])cc1[N+](=O)[O-]	57.9 µM	5.82	38	–
Cc1cc(Br)cc(C)c1Oc1cc(Nc2ccc(C#N)cc2)c(N)cc1N	38.4 µM	6.79	238	–
Cc1cc(C=O)cc(C)c1Oc1ccc([N+](=O)[O-])c(Nc2ccc(C#N)cc2)c1	14.2 µM	5.66	6	–
Cc1cccc(C)c1Oc1cc(Nc2ccc(C#N)cc2)c(N)cc1N	53.2 µM	5.49	16	–
Cc1cc(C#N)cc(C)c1Oc1cc(Nc2ccc(C#N)cc2)c(N)cc1N	51 µM	7.52	1698	pEC50 [3]: 7.48; Activity [9]: Active; pEC50 [4]: 5.91; Ratio EC50 [5]: 73.3; pEC50 [6]: 5.76; pEC50 [7]: 7.19; pEC50 [8]: 6.86
Cc1ccc(Nc2cc(Oc3c(C)cc(Br)cc3C)c([N+](=O)[O-])cc2[N+](=O)[O-])cc1	53 µM	5.37	12	–
Cc1cccc(C)c1Oc1cc(Nc2ccc(C#N)cc2)c([N+](=O)[O-])cc1[N+](=O)[O-]	> 61.9 µM	6.26	> 113	–
Cc1cc(C)c(Oc2ccc(N)c(Nc3ccc(C#N)cc3)c2)c(C)c1	51 µM	7.14	699	–
Cc1cc(Br)cc(C)c1Oc1cc(Nc2ccc(C#N)cc2)c(N)cc1[N+](=O)[O-].Cl	–	–	3035	pEC50 ([1]; h9): 7.92
Cc1cc(C#N)cc(C)c1Oc1ccc([N+](=O)[O-])c(Nc2ccc(C#N)cc2)c1	> 65.1 µM	6.68	> 313	–
Cc1cc(Br)cc(C)c1Oc1ccc(N)c(Nc2ccc(C#N)cc2)c1	44.6 µM	7.33	949	–
